17 compounds from ChEMBL document CHEMBL2057138, “Design and synthesis of marine fungal phthalide derivatives as PPAR-γ agonists” (Bioorg Med Chem, 2012) can be followed below.

The source made the active and inactive calls. The rule behind the calls is not given here.

In assay [1] the target is T1, Peroxisome proliferator-activated receptor gamma (Homo sapiens) (UniProt P37231).
T1 sequence (whole entry): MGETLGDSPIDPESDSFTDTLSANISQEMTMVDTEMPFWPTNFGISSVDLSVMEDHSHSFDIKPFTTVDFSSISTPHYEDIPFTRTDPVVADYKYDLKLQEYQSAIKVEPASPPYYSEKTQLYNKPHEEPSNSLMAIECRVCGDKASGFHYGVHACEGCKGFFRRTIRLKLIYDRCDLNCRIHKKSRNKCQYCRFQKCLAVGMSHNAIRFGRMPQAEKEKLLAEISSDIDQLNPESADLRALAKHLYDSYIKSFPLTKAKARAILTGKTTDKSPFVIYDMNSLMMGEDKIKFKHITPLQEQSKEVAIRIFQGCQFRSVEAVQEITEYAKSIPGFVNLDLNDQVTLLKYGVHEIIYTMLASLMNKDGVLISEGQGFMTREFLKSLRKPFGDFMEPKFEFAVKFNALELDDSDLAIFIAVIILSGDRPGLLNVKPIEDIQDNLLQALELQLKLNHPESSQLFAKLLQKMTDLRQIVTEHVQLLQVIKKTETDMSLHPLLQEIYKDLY
The experiment in a line: Binding affinity to GST-tagged PPARgamma LBD at 50 uM after 4 hrs by TR-FRET competitive binding assay. Summed up: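 LanthaScreen TR-FRET competitive binding. Mix of 0.5 nM GST-tagged PPAR-γ LBD, 5 nM terbium anti-GST antibody and 5 nM Fluormone Pan-PPAR Green tracer, with compound at 50 µM and DMSO solvent control. Incubated 4 h in the dark. Read as the 520/495 nm emission ratio (counting 0.1 s, integration 20 µs). Mean + s.d., n = 3.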
For orientation: Time-resolved FRET reads energy transfer from a long-lived donor to a nearby acceptor.

Assay [2] deals with Peroxisome proliferator-activated receptor gamma (Homo sapiens) (UniProt P37231). Description: Agonist activity at PPARgamma in rat Ac2F cells assessed as luciferase activity after 6 hrs by reporter gene assay. (In general: Reporter assays use an easily measured gene product as a stand-in for the process of interest.)
Assay [3] shares this target. Description: Agonist activity at PPARgamma in rat Ac2F cells assessed as luciferase activity at 0.1 to 10 uM after 6 hrs by reporter gene assay.

Take `CCCCCCCCC1(O)OC(=O)c2c(O)cccc21` (stereo not given): the outcome in assay [1] was inactive. The same measure, in the same setting: the entry for `CCCCCCCCCC(=O)Oc1cccc2c1C(=O)OC2=O` is “inactive”; for `CCCCCCCCC1(CCCCCCCC)OC(=O)c2c(O)cccc21` it is “inactive”. On to `CCCCCCCCC1(OC)OC(=O)c2c(OCc3ccccc3)cccc21` (stereo not given), for which the result in assay [1] was inactive. Take `O=C1OC(=O)c2c(O)cccc21`: the result in assay [1] was Active. On the same count and under the same terms, under `CCCCCCCCOC(=O)c1cccc(O)c1C(=O)O` stands “Active”; under `CCCCCCCCC1(O)OC(=O)c2cccc(O)c21` (stereo not given), “inactive”. Turning to `CCCCCCCCC1OC(=O)c2c(OC)cccc21` (stereo not given), the outcome in assay [1] was inactive. Same read-out and setting: the entry for `CCCCCCCCC1(O)OC(=O)c2c(OCc3ccccc3)cccc21` (stereo not given) is “inactive”; for `CN(CCOc1ccc(CC2SC(=O)NC2=O)cc1)c1ccccn1` (stereo not given) it is “Active”. Still for that read-out and setting: the entry for `O=C1OC(=O)c2ccccc21` is “inactive”. With `CCCCCCCCC1OC(=O)c2c(O)cccc21` (racemic), the outcome in assay [1] and in assay [3] was Active. For the same compound, in assay [2], the Activity result was “Dose-dependent effect”. `CCCCCCCCC1(OCc2ccccc2)OC(=O)c2c(OCc3ccccc3)cccc21` (stereo not given): the result in assay [1] was inactive. Take `CCCCCCCCOC(=O)c1cccc([N+](=O)[O-])c1C(=O)O`: in assay [1], the outcome was Active. Take `CCCCCCCCC1OC(=O)c2cccc(O)c21` (stereo not given): the result in assay [1] and in assay [3] was Active. For `CCCCCCCCC1(CCCCCCCC)OC(=O)c2cccc(O)c21`, in assay [1], the result was inactive. For `O=C1OC(=O)c2c1cccc2[N+](=O)[O-]`, in assay [1], the outcome was inactive.
